Publication PMC6172447 (iScience, 2018)

Assays:
[1] = test system: U2OS cells; assay: Autophagic turnover, BafA1-induced LC3B-II accumulation by immunoblotting; format: cell-based, human
[2] = test system: U2OS cells; assay: Phagophore formation, endogenous ATG12 immunofluorescence; format: cell-based, human
[3] = test system: U2OS cells stably expressing EGFP-DFCP1; assay: Omegasome formation, EGFP-DFCP1 puncta by live-cell fluorescent microscopy; format: cell-based, human
Summary of the method: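 U2OS cells stably expressing EGFP-DFCP1 were given vehicle or 100 nM AZD8055, with or without 5 μM test compound, for 2.5 hr. They were imaged live by fluorescence microscopy in the green FITC channel. EGFP-DFCP1 objects per cell were counted in 20–25 cells per condition. Mean ± SEM; two-tailed unpaired t test.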

[4] = test system: nutrient-starved murine embryonic fibroblasts; settings: 1 μM, ref Petherick et al., 2015; cited from earlier work
[5] = test system: ULK1; settings: ref Egan et al., 2015; cited from earlier work
[6] = test system: AMPK; assay: KinaseProfiler radiometric assay, AMPK; format: biochemical, human; settings: selectivity profiling, 40 nM ULK-101 or 15 nM ULK-100
[7] = test system: 327 recombinant human kinases; assay: KinaseProfiler radiometric selectivity profiling, wild-type human kinase panel; format: biochemical; settings: 326 non-ULK1 kinases; 500 nM SBI-0206965, 40 nM ULK-101, or 15 nM ULK-100
[8] = 5 μM ULK-101 co-treatment with 100 nM AZD8055, 2.5 hr

COc1ccc(-c2ccc3c(N4CCOC[C@@H]4C)nc(N4CCOC[C@@H]4C)nc3n2)cc1CO [AZD8055, reference compound]
Increase in BafA1-induced LC3B-II accumulation ([1]; 100 nM AZD8055, within 1 hr): over 2 fold
ATG12-positive puncta formation ([2]; 100 nM AZD8055, 2.5 hr): distinct ATG12-positive puncta
Increase in abundance of DFCP1-positive puncta ([3]; 100 nM AZD8055, 2.5 hr, vs vehicle): over 3 fold

CN1CCc2cc(Nc3ncc(C4CC4)c(NCCCNC(=O)C4CCC4)n3)ccc2C1 [MRT68921]
Effect on BafA1-induced LC3-II accumulation [4]: block BafA1-induced LC3-II accumulation

CNC(=O)c1ccccc1Oc1nc(Nc2cc(OC)c(OC)c(OC)c2)ncc1Br [SBI-0206965]
Effect on Beclin 1 Ser15 phosphorylation in cells [5]: reduce Beclin 1 Ser15 phosphorylation

CC(C)[C@H](NC(=O)c1cc(-c2cnn3cc(-c4ccc(OCCN5CCCCC5)cc4)cnc23)cs1)C(F)(F)F [ULK-100]
AMPK inhibition in vitro [6]: inhibited

O=C(N[C@@H](C1CC1)C(F)(F)F)c1cc(-c2cnn3cc(-c4ccc(F)cc4)cnc23)cs1 [ULK-101]
Effect on AZD8055-induced increase of BafA1-induced LC3B-II accumulation ([1]; 5 μM ULK-101 with 100 nM AZD8055, 3 hr): negated
Effect on AZD8055-induced ATG12-positive puncta [2, 8]: strongly suppressed
Effect on AZD8055-induced formation of DFCP1-positive structures [3, 8]: completely abrogated
Number of other kinases inhibited at least 75% as well as ULK1 [7]: four
AMPK inhibition in vitro [6]: spared
